The values that follow come from ChEMBL document CHEMBL3232877, “Synthesis and activity of tumor-homing peptide iRGD and histone deacetylase inhibitor valproic acid conjugate” (2014).

Common to all, as to type: functional
Test [1] concerns DU-145. The experiment in a line: Cell cycle arrest in human DU145 cells assessed as accumulation of cells at G1 phase at 1.5 mM after 24 hrs by flow cytometry (Rvb =64.7 %). On the technique in general: A flow cytometer gives signals particle by particle.
For test [2], the system named is DU-145. The experiment in a line: Cell cycle arrest in human DU145 cells assessed as accumulation of cells at G2 phase at 1.5 mM after 24 hrs by flow cytometry (reference value: 22.1 %).
The subject of test [3] is DU-145. Kind of test: Cytotoxicity against human DU145 cells assessed viable cells at 1.5 mM after 72 hrs by CCK-8 assay (reference value: 100.00 +/- 2.47 %). Put shortly:
(§1)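 DU-145 cells exposed 72 h to drug or drug equivalent at 0.5 mM or 1.5 mM. Viable cells read by CCK-8, absorbance 450 nm (630 nm reference). Viability % = treated viable cells / mean of untreated group (set 100%); reported as mean ± SEM; one-way ANOVA with Tukey test.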

Test [4] deals with DU-145. Kind of test: Cytotoxicity against human DU145 cells assessed viable cells at 0.5 mM after 72 hrs by CCK-8 assay (reference value: 99.97 +/- 0.84 %). Put shortly: as §1
(In general: Formazan colour is commonly taken as a measure of viable cells.)

Positions of bridges follow the written chain, without caps; N, C: chain ends. Residues, ends and D or L forms follow the SMILES beside them. *: point of attachment. Pentanoyl(2-Pr) = CCCC(CCC)C(=O)*

On to `CC(C)C[C@H](NC(=O)[C@H](Cc1ccccc1)NC(=O)CN)C(=O)NCC(=O)N[C@H]1CSSC[C@@H](C(N)=O)NC(=O)[C@H](CC(=O)O)NC(=O)[C@@H]2CCCN2C(=O)CNC(=O)[C@H](CCCCN)NC(=O)[C@H](CC(=O)O)NC(=O)CNC(=O)[C@H](CCCNC(=N)N)NC1=O` (H-GFLGCRGDKGPDC-NH2; disulfide 5-13), for which the Activity came to 73.7% in the test on DU-145 [1], 17.7% in the test with DU-145 [2], 58.67% in the test on DU-145 [3] and 70.52% with DU-145 [4].

For `CCCC(CCC)C(=O)NCC(=O)N[C@@H](Cc1ccccc1)C(=O)N[C@@H](CC(C)C)C(=O)NCC(=O)N[C@H]1CSSC[C@@H](C(N)=O)NC(=O)[C@H](CC(=O)O)NC(=O)[C@@H]2CCCN2C(=O)CNC(=O)[C@H](CCCCN)NC(=O)[C@H](CC(=O)O)NC(=O)CNC(=O)[C@H](CCCNC(=N)N)NC1=O` ({Pentanoyl(2-Pr)}-GFLGCRGDKGPDC-NH2; disulfide 5-13), the Activity with DU-145 [1] came to 76.3%; in the test on DU-145 [2] it was 15.7%; with DU-145 [3], 38.96%; with DU-145 [4], 69.3%.

On to `CCCC(CCC)C(=O)O` [VALPROIC ACID], for which the Activity with DU-145 [1] came out at 62.5%; in the test on DU-145 [2], 25.8%; in the test on DU-145 [3], 79.87%; with DU-145 [4], 99.56%.
